Results collected from several papers.
Each line is one published result; the experiments were not run side by side.
Organism: Plasmodium falciparum
Read-out: parasite growth
Setting: blood stage

`CCCCCCCCNC(C)C(O)c1ccc(SC(C)C)cc1` (stereo not drawn) has an IC50 of 72.6 nM (NF54).
`N=C(CC(O)c1cc2cccnc2c2cccnc12)Nc1ccc(F)cc1` (stereo not drawn) has an IC50 of 3200 nM (ELISA; 3D7; 72 h).
The IC50 of `COC1=CC(c2ccc[nH]2)=N/C1=C\c1[nH]c(C(=O)O)cc1Cc1ccc(OC(F)(F)F)cc1` is reported as over 2500 nM (SYBR Green; D6; 72 h).
With `N=C(CC(O)c1nc2cc(F)ccc2c2ccc(F)cc12)Nc1ccc(F)cc1` (stereo not drawn) the IC50 was 407 nM (ELISA; 3D7; 72 h).
The IC50 of `CCN(CC)CCCC(C)Nc1ccnc2cc(Cl)ccc12` (stereo not drawn) is reported as 28.2 nM (72 h).
`CC1=C(C)/C(=C/c2cc(-c3ccc(OC(F)(F)F)cc3)c(C)[nH]2)N=C1c1ccc[nH]1` has an IC50 of over 2500 nM (SYBR Green; D6; 72 h).
The IC50 of `CCN(CC)CCCC(C)Nc1ccnc2cc(Cl)ccc12` (stereo not drawn) is reported as 22.4 nM (SYBR Green; 3D7).
`N=C(CC(O)c1nc2ccccc2c2ccc(Br)cc12)Nc1ccc(F)cc1` (stereo not drawn) gave an IC50 of 19.5 nM (ELISA; 3D7; 72 h).
With `CO[C@H]1C[C@H](O[C@@H]2/C(C)=C/C[C@@H]3C[C@@H](C[C@]4(CC[C@H](C)[C@@H](C5CCCCC5)O4)O3)OC(=O)[C@@H]3C=C(C)/C(=N/O)[C@H]4OC/C(=C\C=C\[C@@H]2C)[C@]43O)O[C@@H](C)[C@@H]1O` the IC50 was 553 nM (SYBR Green; 3D7).
The IC50 of `CC1=C(C)/C(=C/c2cc(-c3ccc(Cl)cc3)c(C)[nH]2)N=C1c1ccc[nH]1` is reported as over 2500 nM (SYBR Green; D6; 72 h).
For `CCN(CC)CCCC(C)Nc1ccnc2cc(Cl)ccc12` (stereo not drawn), the IC50 was 3.3 nM (ELISA; 3D7; 72 h).
With `COC1=C(OC)/C(=C/c2[nH]c(Cc3ccc(Cl)cc3)cc2Cc2ccc(Cl)cc2)N=C1c1ccc[nH]1` the IC50 was over 2500 nM (SYBR Green; D6; 72 h).
`Cc1ccc(N(CC2=NCCN2)c2cccc(O)c2)cc1` has an IC50 of 36600 nM (NF54).
`CCOC1=CC(c2ccc[nH]2)=N/C1=C\c1cc(Cc2ccc(Cl)cc2)c(C)[nH]1` has an IC50 of 4.92 nM (SYBR Green; D6; 72 h).
With `CO[C@H]1/C=C/O[C@@]2(C)Oc3c(C)c(O)c4c(O)c(c(/C=N/N5CCN(C6CCCC6)CC5)c(O)c4c3C2=O)NC(=O)/C(C)=C\C=C\[C@H](C)[C@H](O)[C@@H](C)[C@@H](O)[C@@H](C)[C@H](OC(C)=O)[C@@H]1C` the IC50 was 238 nM (SYBR Green; 3D7).
